Results of several laboratories.
Each line is one published result; the experiments were not run side by side.
CDK4 with cyclin D1: Cyclin-dependent kinase 4, with cyclin D1 (CDK4, Homo sapiens, UniProt P11802)
CDK4: Cyclin-dependent kinase 4 (CDK4, Homo sapiens, UniProt P11802)
CDK4 with cyclin D3: Cyclin-dependent kinase 4, with cyclin D3 (CDK4, Homo sapiens, UniProt P11802)

Structure (SMILES) | target | test | setting | measurement | value
CC(C)(C)c1cc(C=C(C#N)C#N)cc(Br)c1O | CDK4 with cyclin D1 | enzyme activity, inhibitor | 0.5 µM | remaining activity | 115%
Cn1cncc1[C@](O)(COc1ccc(C#N)cc1-c1ccc(OC(F)(F)F)cc1)c1ccc(C#N)cc1 | CDK4 with cyclin D1 | cell-free assay, competition with immobilised ligand | 1 µM | remaining binding | 100%
CCOC(=O)[C@H]1Cc2c(cc([N+](=O)[O-])cc2[N+](=O)[O-])[C@H](O)[C@]12C(=O)Nc1cccc(Br)c12 | CDK4 | cell-free assay, inhibitor, TR-FRET | 1 µM | inhibition | 29.4%
Nc1ncc(-c2nc(N3CCOCC3)nc(N3CCOCC3)n2)c(C(F)F)n1 | CDK4 with cyclin D3 | binding, competition with immobilised ligand | 10 µM | remaining binding | 87%
O=c1[nH]c2ccccc2n1C1CCN(Cc2ccc(-c3[nH]c4cc5ncnc5cc4nc3-c3ccccc3)cc2)CC1 | CDK4 with cyclin D3 | cell-free assay | 0.5 µM | remaining signal | 99.7%
N#CC1(c2ccccn2)CCN(Cc2cc(C(=O)O)c(=O)n3ccccc23)CC1 | CDK4 with cyclin D3 | cell-free assay, competition with immobilised ligand | 1 µM | remaining binding | 82%
Cc1nn(C)cc1-c1nc2c(N3CCN(Cc4ccc(Cl)cc4)CC3)c(Cl)cnc2[nH]1 | CDK4 with cyclin D3 | binding, competition with immobilised ligand | 1 µM | remaining binding | 74%
CCOC(=O)[C@H]1Cc2c(cc([N+](=O)[O-])cc2[N+](=O)[O-])[C@H](O)[C@]12C(=O)Nc1ccc([N+](=O)[O-])cc12 | CDK4 | cell-free assay, inhibitor, TR-FRET | 1 µM | inhibition | 37.9%
